Reference: ChEMBL document CHEMBL5608238, “Discovery of Thiophene Derivatives as Potent, Orally Bioavailable, and Blood-Brain Barrier-Permeable Ebola Virus Entry Inhibitors” (J Med Chem, 2024)

Tests used:
Ebolavirus [1] = test: Antiviral activity against EBOV-GP pseudotyped virus infected in Vero E6 cells preincubated with cells for 1 hr followed by viral addition and measured after 24 hrs by Steady-Glo microplate luminometer analysis; format: functional, organism-based; settings: Orthoebolavirus, Vero C1008
Procedure, shortened: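 VeroE6 cells (2 × 10⁴/well) were treated with compound at 10 nM–10 μM for 1 h at 37 °C, then infected with 5000 TCID of EBOV Mayinga GP-pseudotyped rVSVΔG-luciferase. Luciferase was read by Steady-Glo after 24 h.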

Ebolavirus [2] = test: Antiviral activity against eGFP-EBOV infected in Vero E6 cells incubated for 48 hrs by spectrofluorometer assay; format: functional, organism-based; settings: Orthoebolavirus, Vero C1008, 48 h
Ebolavirus [3] = test: Antiviral activity against EBOV Kikwit infected in HeLa cells; format: functional, organism-based; settings: Orthoebolavirus
Ebolavirus [4] = test: Antiviral activity against EBOV infected in HeLa cells; format: functional, organism-based; settings: Orthoebolavirus
[5] = Toxicity in C57BL/6 mouse assessed as mortality at 250 mg/kg, po measured after 4 days; format: organism-based; settings: in vivo, 96 h, time 4 day
Procedure, shortened: (§1)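 Male and female C57BL/6 mice (3/sex/group) got a single oral gavage dose of 50, 100 or 250 mg/kg at 10 mL/kg, in 7.5% NMP, 7.5% Solutol HS-15, 25% PEG-400 and 60% RO water. Controls received vehicle. Clinical signs, body weight, percent weight gain and feed consumption were followed for 4 days, then survivors underwent euthanasia and gross pathology.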

[6] = Toxicity in C57BL/6 mouse assessed as tolerability at 50 mg/kg, po measured after 4 days; format: organism-based; settings: in vivo, 96 h, time 4 day; procedure, shortened: as §1
[7] = Drug concentration in BALB/c mouse plasma at 10 mg/kg, ip measured upto 24 hrs by LC-MS/MS analysis; format: ADME, organism-based
Procedure, shortened: (§2)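 Male BALB/c mice (8–12 weeks, 20–35 g) were given a single dose of test compound solution, either 10 mg/kg i.p. or 50 mg/kg p.o., at 10 mL/kg. Blood and then brain were taken from three mice per time point up to 24 h postdose. Plasma and brain levels were measured by LC–MS/MS, and parameters came from noncompartmental analysis.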

[8] = AUClast in BALB/c mouse plasma at 50 mg/kg, po measured upto 24 hrs by LC-MS/MS analysis; format: ADME, organism-based; settings: in vivo; procedure, shortened: as §2
[9] = Drug concentration in BALB/c mouse brain at 10 mg/kg, ip measured upto 24 hrs by LC-MS/MS analysis; format: ADME, organism-based; settings: read-out: Ct; procedure, shortened: as §2
[10] = AUClast in BALB/c mouse brain at 50 mg/kg, po measured upto 24 hrs by LC-MS/MS analysis; format: ADME, organism-based; settings: in vivo; procedure, shortened: as §2
[11] = Toxicity in C57BL/6 mouse assessed as decrease in feed consumption at 100 mg/kg, po measured after 4 days; format: organism-based; settings: in vivo, 96 h, time 4 day; procedure, shortened: as §1
[12] = Drug concentration in BALB/c mouse brain at 50 mg/kg, po measured upto 24 hrs by LC-MS/MS analysis; format: ADME, organism-based; settings: read-out: Ct; procedure, shortened: as §2
[13] = Drug concentration in BALB/c mouse plasma at 50 mg/kg, po measured upto 24 hrs by LC-MS/MS analysis; format: ADME, organism-based; procedure, shortened: as §2
[14] = AUClast in BALB/c mouse brain at 10 mg/kg, ip measured upto 24 hrs by LC-MS/MS analysis; format: ADME, organism-based; settings: in vivo; procedure, shortened: as §2
[15] = Toxicity in C57BL/6 mouse assessed as decrease in body weight gain at 100 mg/kg, po measured after 4 days; format: organism-based; settings: in vivo, 96 h, time 4 day; procedure, shortened: as §1
[16] = AUClast in BALB/c mouse plasma at 10 mg/kg, ip measured upto 24 hrs by LC-MS/MS analysis; format: ADME, organism-based; settings: in vivo; procedure, shortened: as §2
[17] = Selectivity index, ratio of CC50 for african green monkey Vero E6 cells to EC50 for EBOV-GP pseudotyped virus infected in Vero E6 cells; format: toxicity, cell-based; settings: read-out: Ratio CC50/EC50
[18] = Selectivity index, ratio of CC50 for african green monkey Vero E6 cells to EC50 for wild type Zaire EBOV Mayinga 1976 infected in Vero E6 cells; format: toxicity, cell-based; settings: read-out: Ratio CC50/EC50
[19] = Selectivity index, ratio of CC50 for african green monkey Vero E6 cells to EC50 for EBOV infected in Vero E6 cells; format: toxicity, cell-based; settings: read-out: Ratio CC50/EC50
[20] = Cytotoxicity against african green monkey Vero E6 cells; format: toxicity, cell-based, Vero C1008; settings: chlorocebus sabaeus
[21] = Tmax in BALB/c mouse plasma at 50 mg/kg, po measured upto 24 hrs by LC-MS/MS analysis; format: ADME, organism-based; settings: in vivo; procedure, shortened: as §2
[22] = Tmax in BALB/c mouse brain at 50 mg/kg, po measured upto 24 hrs by LC-MS/MS analysis; format: ADME, organism-based; settings: in vivo; procedure, shortened: as §2
[23] = Tmax in BALB/c mouse plasma at 10 mg/kg, ip measured upto 24 hrs by LC-MS/MS analysis; format: ADME, organism-based; settings: in vivo; procedure, shortened: as §2
[24] = Cmax in BALB/c mouse plasma at 50 mg/kg, po measured upto 24 hrs by LC-MS/MS analysis; format: ADME, organism-based; settings: in vivo; procedure, shortened: as §2
[25] = Tmax in BALB/c mouse brain at 10 mg/kg, ip measured upto 24 hrs by LC-MS/MS analysis; format: ADME, organism-based; settings: in vivo; procedure, shortened: as §2
[26] = Cmax in BALB/c mouse brain at 50 mg/kg, po measured upto 24 hrs by LC-MS/MS analysis; format: ADME, organism-based; settings: in vivo; procedure, shortened: as §2
Ebolavirus [27] = test: Antiviral activity against EBOV Zaire Kikwit infected in Huh-7 cells incubated for 48 to 72 hrs; format: functional, organism-based; settings: Orthoebolavirus

Compound: O=C(NCCc1ccccc1)c1ccc(-c2cccc(OC3CCNCC3)c2)s1
- EC50 (Ebolavirus [1]): 5.3 µM

Compound: CN(C)CCOc1ccc(/C(=C(/CCCl)c2ccccc2)c2ccccc2)cc1 [TOREMIFENE]
- IC50 (Ebolavirus [2]): 0.162 µM

Compound: Nc1ncnc2c([C@@H]3N[C@H](CO)[C@@H](O)[C@H]3O)c[nH]c12
- EC50 (Ebolavirus [3]): 11.8 µM

Compound: CCC(CC)COC(=O)[C@H](C)N[P@](=O)(OC[C@H]1O[C@@](C#N)(c2ccc3c(N)ncnn23)[C@H](O)[C@@H]1O)Oc1ccccc1
- EC50 (Ebolavirus [4]): 0.14 µM

Compound: O=C(Nc1ccccc1)c1ccc(-c2ccc(OC3CCNCC3)cc2)s1
- Activity [5]: Toxic
- Activity [6]: Non-Toxic
- concentration at 24 h [7]: 2740 nM
- AUClast [8]: 8610.24 ng·h/mL
- concentration at 24 h [9]: 4430 nM
- AUClast [10]: 97086.13 ng·h/mL
- Activity [11]: Toxic
- concentration at 24 h [12]: 14800 nM
- concentration at 24 h [13]: 2040 nM
- AUClast [14]: 25429.34 ng·h/mL
- Activity [15]: Toxic
- AUClast [16]: 2973.11 ng·h/mL

Compound: O=C(Nc1ccccc1)c1ccc(-c2cccc(OC3CCNCC3)c2)s1
- selectivity ratio [17]: 4.7
- selectivity ratio [18]: 113

Compound: NC(=O)c1nc(F)c[nH]c1=O
- selectivity ratio [19]: 14.9
- CC50 [20]: > 1000 µM

Compound: O=C(Nc1ccccc1)c1ccc(-c2ccccc2OC2CCNCC2)s1
- concentration at 24 h [7]: 320 nM
- AUClast [8]: 541.78 ng·h/mL
- Tmax [21]: 1 h
- concentration at 24 h [9]: 330 nM
- Tmax [22]: 6 h
- Tmax [23]: 0.25 h
- Cmax [24]: 112.31 ng/mL
- AUClast [10]: 3341.42 ng·h/mL
- concentration at 24 h [12]: 810 nM
- concentration at 24 h [13]: 290 nM
- AUClast [14]: 600.09 ng·h/mL
- Tmax [25]: 2 h
- AUClast [16]: 271.74 ng·h/mL
- Cmax [26]: 316.7 ng/mL

Compound: CC(C)C(=O)OC[C@H]1O[C@@](C#N)(c2ccc3c(N)ncnn23)[C@H](O)[C@@H]1O [OBELDESIVIR]
- EC50 (Ebolavirus [27]): 4.16 µM
